Square brackets hold non-standard residues; d marks the D form. Peptide text beside a SMILES is read from it. NMeA = CN[C@@H](C)C(=O)O; Dab = NCC[C@H](N)C(=O)O
Key:
[1] = molecular target: T1, IgG receptor FcRn large subunit p51 (Homo sapiens, UniProt P55899); assay: Inhibition of human IgG binding to soluble human FcRn by ELISA
Summary of the method: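 Biotinylated soluble human FcRn immobilized on neutravidin plates, incubated with hIgG (3 nM, constant) and peptide at varying concentrations for 2 h at 37 °C. After washing, bound hIgG detected with peroxidase-conjugated hIgG-specific Fab fragments.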

[2] = molecular target: T1, IgG receptor FcRn large subunit p51; assay: Binding affinity to human FcRn at pH 6 by surface plasmon resonance assay
Summary of the method: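 Soluble human FcRn coupled to the dextran surface of a CM5 chip; peptide dilutions flowed over the chip. The equilibrium response at each dilution was plotted against concentration and fitted to a steady-state affinity model to give Kd.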

T1 sequence (P55899 whole entry, the tested form may be a part): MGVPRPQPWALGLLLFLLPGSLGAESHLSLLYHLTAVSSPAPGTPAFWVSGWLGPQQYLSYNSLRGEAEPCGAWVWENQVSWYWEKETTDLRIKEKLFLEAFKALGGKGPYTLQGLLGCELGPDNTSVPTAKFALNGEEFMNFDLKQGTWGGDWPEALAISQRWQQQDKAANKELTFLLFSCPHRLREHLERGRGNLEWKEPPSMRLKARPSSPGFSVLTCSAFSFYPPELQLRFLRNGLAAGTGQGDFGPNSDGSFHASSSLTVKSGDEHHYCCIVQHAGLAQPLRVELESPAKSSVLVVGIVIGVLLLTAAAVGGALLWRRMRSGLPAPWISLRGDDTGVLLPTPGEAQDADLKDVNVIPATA

SMILES	IC50 [1]	Kd [2]
CC(C)C[C@H](NC(=O)CNC(=O)CNC(=O)[C@H](Cc1ccccc1)NC(=O)[C@H](Cc1cnc[nH]1)NC(=O)CNC(=O)[C@@H](NC(=O)[C@@H](NC(=O)[C@H](Cc1ccccc1)NC(=O)[C@H](CCCNC(=N)N)NC(=O)[C@@H](N)CCC(N)=O)C(C)(C)S)[C@@H](C)O)C(=O)N[C@@H](Cc1c(F)c(F)c(F)c(F)c1F)C(=O)N1CCC[C@H]1C(=O)N[C@@H](CS)C(=O)N[C@@H](CC(N)=O)C(=O)NCC(=O)N1CCC[C@H]1C(=O)O	> 125 µM	72 µM
COc1ccc(C[C@H](NC(=O)[C@H](Cc2cnc[nH]2)NC(=O)CNC(=O)[C@@H](NC(=O)[C@@H](NC(=O)[C@H](Cc2ccccc2)NC(=O)[C@H](CCCN=C(N)N)NC(=O)[C@@H](N)CCC(N)=O)C(C)(C)S)[C@@H](C)O)C(=O)NCC(=O)NCC(=O)N[C@@H](CC(C)C)C(=O)N[C@@H](Cc2ccc(O)cc2)C(=O)N2CCC[C@H]2C(=O)N[C@@H](CS)C(=O)N[C@@H](CC(N)=O)C(=O)NCC(=O)N2CCC[C@H]2C(=O)O)cc1	100 µM	18 µM
CC(C)C[C@@H](C(=O)N[C@@H](Cc1ccc(O)cc1)C(=O)N1CCC[C@H]1C(=O)N[C@@H](CS)C(=O)N[C@@H](CC(N)=O)C(=O)NCC(=O)N1CCC[C@H]1C(=O)O)N(C)C(=O)CNC(=O)[C@@H](Cc1ccccc1)NC(=O)[C@H](Cc1ccccc1)NC(=O)[C@H](Cc1cnc[nH]1)NC(=O)CNC(=O)[C@@H](NC(=O)[C@@H](NC(=O)[C@H](Cc1ccccc1)NC(=O)[C@H](CCCNC(=N)N)NC(=O)[C@@H](N)CCC(N)=O)C(C)(C)S)[C@@H](C)O	1.3 µM	0.24 µM
CC(C)C[C@H](NC(=O)CNC(=O)CNC(=O)[C@H](Cc1cccnc1)NC(=O)[C@H](Cc1cnc[nH]1)NC(=O)CNC(=O)[C@@H](NC(=O)[C@@H](NC(=O)[C@H](Cc1ccccc1)NC(=O)[C@H](CCCN=C(N)N)NC(=O)[C@@H](N)CCC(N)=O)C(C)(C)S)[C@@H](C)O)C(=O)N[C@@H](Cc1ccc(O)cc1)C(=O)N1CCC[C@H]1C(=O)N[C@@H](CS)C(=O)N[C@@H](CC(N)=O)C(=O)NCC(=O)N1CCC[C@H]1C(=O)O	60 µM	19 µM
CC(C)C[C@@H](C(=O)N[C@@H](Cc1ccc(O)cc1)C(=O)N1CCC[C@H]1C(=O)N[C@@H](CS)C(=O)N[C@@H](CC(N)=O)C(=O)NCC(=O)N1CCC[C@H]1C(=O)O)N(C)C(=O)CNC(=O)[C@@H](C)NC(=O)[C@H](Cc1ccccc1)NC(=O)[C@H](Cc1cnc[nH]1)NC(=O)CNC(=O)[C@@H](NC(=O)[C@@H](NC(=O)[C@H](Cc1ccccc1)NC(=O)[C@H](CCCNC(=N)N)NC(=O)[C@@H](N)CCC(N)=O)C(C)(C)S)[C@@H](C)O	3.2 µM	0.23 µM
CC(C)C[C@H](NC(=O)[C@H]1CCCN1C(=O)[C@@H](Cc1ccccc1)NC(=O)[C@H](Cc1ccccc1)NC(=O)[C@H](Cc1cnc[nH]1)NC(=O)CNC(=O)[C@@H](NC(=O)[C@@H](NC(=O)[C@H](Cc1ccccc1)NC(=O)[C@H](CCCN=C(N)N)NC(=O)[C@@H](N)CCC(N)=O)C(C)(C)S)[C@@H](C)O)C(=O)N[C@@H](Cc1ccc(O)cc1)C(=O)N1CCC[C@H]1C(=O)N[C@@H](CS)C(=O)N[C@@H](CC(N)=O)C(=O)NCC(=O)N1CCC[C@H]1C(=O)O	5.9 µM	0.72 µM
CC(C)C[C@@H](C(=O)N[C@@H](Cc1ccc(O)cc1)C(=O)N1CCC[C@H]1C(=O)N[C@@H](CS)C(=O)O)N(C)C(=O)CN1CCCC[C@@H](NC(=O)[C@H](Cc2ccccc2)NC(=O)[C@H](Cc2cnc[nH]2)NC(=O)CNC(=O)[C@@H](NC(=O)[C@H](NC(=O)[C@H](Cc2ccccc2)NC(=O)[C@@H](N)CCCNC(=N)N)C(C)(C)S)[C@@H](C)O)C1=O	0.62 µM	0.044 µM
CC(C)C[C@@H](C(=O)N[C@@H](Cc1ccc(O)cc1)C(=O)N1CCC[C@H]1C(=O)N[C@@H](CS)C(=O)O)N(C)C(=O)CN1CCC[C@@H](NC(=O)[C@H](Cc2ccccc2)NC(=O)[C@H](Cc2cnc[nH]2)NC(=O)CNC(=O)[C@@H](NC(=O)[C@H](NC(=O)[C@H](Cc2ccccc2)NC(=O)[C@@H](N)CCCNC(=N)N)C(C)(C)S)[C@@H](C)O)C1=O	0.53 µM	0.043 µM
CC(C)C[C@H](NC(=O)CN1CCC[C@@H](NC(=O)[C@H](Cc2ccccc2)NC(=O)[C@H](Cc2cnc[nH]2)NC(=O)CNC(=O)[C@@H](NC(=O)[C@@H](NC(=O)[C@H](Cc2ccccc2)NC(=O)[C@@H](N)CCCNC(=N)N)C(C)(C)S)[C@@H](C)O)C1=O)C(=O)N[C@@H](Cc1ccc(O)cc1)C(=O)N1CCC[C@H]1C(=O)N[C@@H](CS)C(=O)O	0.66 µM	0.16 µM
CC(C)C[C@H](NC(=O)[C@@H](C)NC(=O)[C@@H](C)NC(=O)[C@H](Cc1ccccc1)NC(=O)[C@H](Cc1cnc[nH]1)NC(=O)CNC(=O)[C@@H](NC(=O)[C@H](CS)NC(=O)[C@H](Cc1ccccc1)NC(=O)[C@H](CCCN=C(N)N)NC(=O)[C@@H](N)CCC(N)=O)[C@@H](C)O)C(=O)N[C@@H](Cc1ccc(O)cc1)C(=O)N1CCC[C@H]1C(=O)N[C@@H](CS)C(=O)N[C@@H](CC(N)=O)C(=O)NCC(=O)N1CCC[C@H]1C(=O)O	69 µM	22 µM

Next, values leading:

IC50 [1]	Kd [2]	SMILES
100 µM	27 µM	CC(C)C[C@H](NC(=O)CNC(=O)CNC(=O)[C@H](Cc1ccccc1)NC(=O)[C@H](Cc1cnc[nH]1)NC(=O)CNC(=O)[C@@H](NC(=O)[C@H](CCC(=O)O)NC(=O)[C@H](Cc1ccccc1)NC(=O)[C@H](CCCNC(=N)N)NC(=O)[C@@H](N)CCC(N)=O)[C@@H](C)O)C(=O)N[C@@H](Cc1ccc(O)cc1)C(=O)N1CCC[C@H]1C(=O)N[C@@H](CCCCN)C(=O)N[C@@H](CC(N)=O)C(=O)NCC(=O)N1CCC[C@H]1C(=O)O
> 125 µM	> 250 µM	CC(C)C[C@H](NC(=O)CNC(=O)CNC(=O)[C@H](C)NC(=O)[C@H](Cc1cnc[nH]1)NC(=O)CNC(=O)[C@@H](NC(=O)[C@H](CS)NC(=O)[C@H](Cc1ccccc1)NC(=O)[C@H](CCCNC(=N)N)NC(=O)[C@@H](N)CCC(N)=O)[C@@H](C)O)C(=O)N[C@@H](Cc1ccc(O)cc1)C(=O)N1CCC[C@H]1C(=O)N[C@@H](CS)C(=O)N[C@@H](CC(N)=O)C(=O)NCC(=O)N1CCC[C@H]1C(=O)O (H-QRFCTGHAGGLYPCNGP-OH)
71 µM	9.6 µM	CC(C)C[C@H](NC(=O)CNC(=O)CNC(=O)[C@H](Cc1ccccc1)NC(=O)[C@H](Cc1cnc[nH]1)NC(=O)CNC(=O)[C@@H](NC(=O)[C@H](CCC(=O)O)NC(=O)[C@H](Cc1ccccc1)NC(=O)[C@H](CCCNC(=N)N)NC(=O)[C@@H](N)CCC(N)=O)[C@@H](C)O)C(=O)N[C@@H](Cc1ccc(O)cc1)C(=O)N1CCC[C@H]1C(=O)N[C@@H](CN)C(=O)N[C@@H](CC(N)=O)C(=O)NCC(=O)N1CCC[C@H]1C(=O)O
86 µM	22 µM	CC(C)C[C@H](NC(=O)CNC(=O)CNC(=O)[C@H](Cc1ccccc1)NC(=O)[C@H](Cc1cnc[nH]1)NC(=O)CNC(=O)[C@@H](NC(=O)[C@H](CCC(=O)O)NC(=O)[C@H](Cc1ccccc1)NC(=O)[C@H](CCCNC(=N)N)NC(=O)[C@@H](N)CCC(N)=O)[C@@H](C)O)C(=O)N[C@@H](Cc1ccc(O)cc1)C(=O)N1CCC[C@H]1C(=O)N[C@@H](CCN)C(=O)N[C@@H](CC(N)=O)C(=O)NCC(=O)N1CCC[C@H]1C(=O)O
169 µM	18 µM	CC(C)C[C@H](NC(=O)CNC(=O)CNC(=O)[C@H](Cc1ccccc1)NC(=O)[C@H](Cc1cnc[nH]1)NC(=O)CNC(=O)[C@H](C)N(C)C(=O)[C@H](CS)NC(=O)[C@H](Cc1ccccc1)NC(=O)[C@H](CCCNC(=N)N)NC(=O)[C@@H](N)CCC(N)=O)C(=O)N[C@@H](Cc1ccc(O)cc1)C(=O)N1CCC[C@H]1C(=O)N[C@@H](CS)C(=O)N[C@@H](CC(N)=O)C(=O)NCC(=O)N1CCC[C@H]1C(=O)O (H-QRFC[NMeA]GHFGGLYPCNGP-OH)
30 µM	8 µM	CC(C)C[C@H](NC(=O)CNC(=O)CNC(=O)[C@H](Cc1ccccc1)NC(=O)[C@H](Cc1cnc[nH]1)NC(=O)CNC(=O)[C@@H](NC(=O)[C@H](CS)NC(=O)[C@H](Cc1ccccc1)NC(=O)[C@H](CCCN=C(N)N)NC(=O)[C@@H](N)CCC(N)=O)[C@@H](C)O)C(=O)N[C@@H](Cc1ccc(O)cc1)C(=O)N1CCC[C@H]1C(=O)N[C@@H](CS)C(=O)N[C@@H](C)C(=O)NCC(=O)N1CCC[C@H]1C(=O)O
> 125 µM	230 µM	CC(C)C[C@H](NC(=O)CNC(=O)[C@H](C)NC(=O)[C@H](Cc1ccccc1)NC(=O)[C@H](Cc1cnc[nH]1)NC(=O)CNC(=O)[C@@H](NC(=O)[C@H](CS)NC(=O)[C@H](Cc1ccccc1)NC(=O)[C@H](CCCNC(=N)N)NC(=O)[C@@H](N)CCC(N)=O)[C@@H](C)O)C(=O)N[C@@H](Cc1ccc(O)cc1)C(=O)N1CCC[C@H]1C(=O)N[C@@H](CS)C(=O)N[C@@H](CC(N)=O)C(=O)NCC(=O)N1CCC[C@H]1C(=O)O
23 µM	7.7 µM	CC(C)C[C@H](NC(=O)CNC(=O)CNC(=O)[C@H](Cc1ccccc1)NC(=O)[C@H](Cc1cnc[nH]1)NC(=O)CNC(=O)[C@@H](NC(=O)[C@H](CS)NC(=O)[C@H](Cc1ccccc1)NC(=O)[C@H](C)NC(=O)[C@@H](N)CCC(N)=O)[C@@H](C)O)C(=O)N[C@@H](Cc1ccc(O)cc1)C(=O)N1CCC[C@H]1C(=O)N[C@@H](CS)C(=O)N[C@@H](CC(N)=O)C(=O)NCC(=O)N1CCC[C@H]1C(=O)O
81 µM	4.8 µM	CC(C)C[C@H](NC(=O)CNC(=O)CNC(=O)[C@H](Cc1ccccc1)NC(=O)[C@H](Cc1cnc[nH]1)NC(=O)CNC(=O)[C@@H](NC(=O)[C@H](CCN)NC(=O)[C@H](Cc1ccccc1)NC(=O)[C@H](CCCN=C(N)N)NC(=O)[C@@H](N)CCC(N)=O)[C@@H](C)O)C(=O)N[C@@H](Cc1ccc(O)cc1)C(=O)N1CCC[C@H]1C(=O)N[C@@H](CCC(=O)O)C(=O)N[C@@H](CC(N)=O)C(=O)NCC(=O)N1CCC[C@H]1C(=O)O (H-QRF[Dab]TGHFGGLYPENGP-OH)
